According to PMC3584523 (International Journal of Oncology, 2011):
“Also recorded” adds a separate entry of the source.

Columns and labels:
[1] = target: T1, human recombinant LPA1 receptor (Homo sapiens, UniProt Q92633); experiment: Calcium flux assay, antagonism of LPA-induced calcium flux; format: cell-based; settings: for IC50: read-out: IC50, inhibition of LPA-induced calcium flux, human LPA1-expressing Chem-1 cells, 1 μM Oleoyl LPA
[2] = target: T1, human recombinant LPA1 receptor; experiment: Calcium flux assay, LPA1 agonist activity; format: cell-based; settings: human LPA1-expressing Chem-1 cells; for agonist activity at the LPA1 receptor (calcium flux): 0.0045–10 μM
Method in brief: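 Chem-1 stable cell line expressing human recombinant LPA1, loaded with Fluo-4 NW. Test compound, the racemic reference or oleoyl-LPA reference agonist was added as an eight-point 3-fold serial dilution starting at 10 μM (0.0045–10 μM), and calcium flux stimulation was measured. The reference agonist's EC80 was derived from its dose-response.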

LPA3 = target: T2, LPA3 (Homo sapiens, UniProt Q9UBY5); experiment: Antagonist activity at LPA3; format: cell-based; settings: read-out: IC50, antagonist activity at LPA3
T2 sequence (Q9UBY5 1-353): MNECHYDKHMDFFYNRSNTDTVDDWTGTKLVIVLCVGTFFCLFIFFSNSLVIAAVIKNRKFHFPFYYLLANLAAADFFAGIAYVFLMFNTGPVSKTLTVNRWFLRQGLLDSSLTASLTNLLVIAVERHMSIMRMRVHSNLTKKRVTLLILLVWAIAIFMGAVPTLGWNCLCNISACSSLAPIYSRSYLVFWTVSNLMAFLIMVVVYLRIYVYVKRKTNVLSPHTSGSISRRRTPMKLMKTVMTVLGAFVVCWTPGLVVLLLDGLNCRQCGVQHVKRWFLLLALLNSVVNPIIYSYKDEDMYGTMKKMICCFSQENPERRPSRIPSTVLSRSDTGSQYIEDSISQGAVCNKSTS

[3] = system: 4T1 mouse mammary cancer cells; experiment: LPA-induced cell invasion assay; format: cell-based; settings: LPA 5 μM as chemoattractant; Debio 0719 1 and 5 μM; 24 h
Method in brief: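 4T1 cells were grown in DMEM with 10% FBS and penicillin/streptomycin at 37°C, 5% CO2. 2×10^5 cells were placed in the upper compartment of Matrigel-coated 8-μm filter chambers with or without test compound. LPA with 1% FBS was in the lower chamber. After 24 h at 37°C, cells that crossed the filter were fixed, stained and counted in 10 random fields (×40) and reported as cells/mm2.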

[4] = Pharmacokinetic study in male CD-1 mice; format: in vivo, mouse
Method in brief: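 Male CD-1 mice received test compound in 10% DMA, 5% Cremophor EL and 85% saline. It was given either as an intravenous 5 mg/kg bolus into the jugular vein or by oral gavage at 50 mg/kg. Retro-orbital blood was taken into sodium heparin, n=3 per time point. Plasma was spiked with methanol and lovastatin internal standard, vortexed, centrifuged and measured by LC/MS. Parameters are given as means.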

4T1 cells [5] = experiment: Orthotopic 4T1 mammary fat pad model, treatment day 0 to 14; format: in vivo, mouse
4T1 cells [6] = experiment: Orthotopic 4T1 model, adjuvant treatment day 15 to 35; format: in vivo, mouse; settings: 25 or 50 mg/kg per os twice daily after tumor resection at day 14
Method in brief: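 To count disseminated tumour cells, marrow was flushed from tibias and femurs and plated in complete medium with 6-thioguanine 10 μM, which only the naturally resistant 4T1 cells survive. After two weeks the clones were fixed, stained and counted, and reported as clones/mm2.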

[7] = system: breast cancer cell-mediated bone metastases; settings: treatment of bone metastatic animals; cited from earlier work

T1 sequence (Q92633 whole entry): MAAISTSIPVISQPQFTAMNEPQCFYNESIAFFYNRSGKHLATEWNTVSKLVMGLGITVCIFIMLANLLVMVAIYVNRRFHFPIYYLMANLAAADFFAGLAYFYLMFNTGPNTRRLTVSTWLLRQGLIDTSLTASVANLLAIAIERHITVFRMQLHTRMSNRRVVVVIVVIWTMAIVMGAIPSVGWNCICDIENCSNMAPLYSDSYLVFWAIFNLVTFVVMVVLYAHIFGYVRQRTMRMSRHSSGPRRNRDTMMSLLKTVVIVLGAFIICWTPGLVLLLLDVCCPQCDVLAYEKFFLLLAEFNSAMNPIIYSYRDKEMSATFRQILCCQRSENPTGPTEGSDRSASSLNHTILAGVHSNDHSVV

## Cc1noc(-c2ccc(CSCCC(=O)O)cc2)c1NC(=O)O[C@H](C)c1ccccc1Cl [Debio 0719]
[1]; ratio of IC50 values
  potency relative to Ki16425 at inhibiting LPA1-induced calcium flux: 2 fold
[1]
  IC50: 60 nM
[2]
  agonist activity at the LPA1 receptor (calcium flux): no agonist activity; also recorded: did not demonstrate any agonist effects
LPA3
  IC50: 660 nM
[3]
  LPA-induced 4T1 cell invasion: dose-dependently blocked
[4]
  tolerability after oral exposure: well tolerated
[4]; intravenous 5 mg/kg
  Plasma clearance: 111 mL/min/kg
  Time to maximum concentration: 0.08 h
  plasma concentration by 4 h: ~ 1 nM
[4]; oral 50 mg/kg
  Bioavailability: 14.41 % EF
  Time to maximum concentration: 0.25 h
  plasma concentration by 8 h: ~ 10 nM
  time of peak plasma concentration: 15 min
[4]; oral 50 mg/kg, no unit in text
  oral bioavailability: 14.41
4T1 cells [5]; 50 mg/kg per os twice daily, day 0 to 14, sacrifice day 35, p=0.022
  inhibition of number of lung metastasis foci: 62%
4T1 cells [5]; 50 mg/kg per os twice daily, day 0 to 14, sacrifice day 35, p=0.029
  inhibition of total area of lung metastases: 89%
4T1 cells [5]; 25 and 50 mg/kg per os twice daily, day 0 to 14, female BALB/c mice
  tolerability (mouse weight gain, deleterious effects): well tolerated; also recorded: did not induce noticeable deleterious effects
4T1 cells [5]; 25 and 50 mg/kg per os twice daily, day 0 to 14, tumors resected day 14
  burden (weight) of resected primary tumors vs untreated: no difference
4T1 cells [5]; either high or low dose, day 0 to 14, sacrifice day 35
  rescue of 4T1-DTCs from bone marrow: not able to rescue any 4T1-DTCs
4T1 cells [5]; lower dosing (25 mg/kg per os twice daily), day 0 to 14, p=0.053
  reduction in the area of lung metastasis foci: did not reach statistical significance
4T1 cells [5]; per os twice daily, day 0 to 14, immunohistochemistry
  expression of mitotic marker Ki-67 in primary tumors vs untreated: similar
4T1 cells [6]
  number of 4T1-DTCs rescued from bone marrow vs vehicle: no statistically significant difference

## CCCCCCCC/C=C\CCCCCCCC(=O)OC[C@@H](O)COP(=O)(O)O [oleoyl LPA, Lysophosphatidic acid (LPA, Oleoyl C18:1), reference compound]
[2]; read-out: EC50, stimulation of calcium flux
  EC50: 490 nM

## Cc1noc(-c2ccc(CSCCC(=O)O)cc2)c1NC(=O)OC(C)c1ccccc1Cl (centres unmarked) [Ki16425, reference compound]
[1]
  IC50: 130 nM
[2]
  agonist activity at the LPA1 receptor (calcium flux): no agonist activity
LPA3
  IC50: 2300 nM
[7]
  progression of bone metastases: inhibits efficiently the progression of bone metastases

## Cc1noc(-c2ccc(CSCCC(=O)O)cc2)c1NC(=O)O[C@@H](C)c1ccccc1Cl [Debio 0719-425(S)]
[1]
  IC50: 2800 nM
[2]
  agonist activity at the LPA1 receptor (calcium flux): no agonist activity
